Assays:
Mus musculus [1] = assay: […] anticancer activity against B6D2F-1 mice bearing Lewis Lung Carcinoma measured by the average weight change(g) after day 14 at an intraperitoneal dose of 6(mg/kg).; type: functional
Procedure, shortened: (§1)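 Male B6D2F1 mice (8 weeks old, 20–25 g) received 4×10^6 Lewis lung carcinoma cells sc on day -2. Dosing was ip, QDx5, starting on day 1. Groups were 4 control mice and 3 mice per dose. Tumor size and average body-weight change were evaluated on days 7, 10 and 14. Tumor volume is expressed as the treated/control ratio.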

Mus musculus [2] = assay: […] anticancer activity against B6D2F-1 mice bearing P388 leukemia measured by the increase in lifespan(%) at an intravenous dose of 15(mg/kg).; type: functional
Procedure, shortened: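 Male B6D2F1 mice, 8 weeks old, 20–25 g. P388/0 ascites cells (0.2 mL, ascites:saline 1.10) were implanted iv on day 0, and the tumor grew in the liver. Drug was given iv by tail vein on days 1, 3, 5, 7 and 9 (Q2Dx5), with 4–5 mice per group. Survival time was scored as 8 a.m. (0.0), 1 p.m. (0.25) or 5 p.m. (0.5) deaths. %ILS was averaged against untreated controls, and toxic deaths were counted.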

Mus musculus [3] = assay: […] anticancer activity against B6D2F-1 mice bearing Lewis Lung Carcinoma measured by the average weight change(g) after day 10 at an intraperitoneal dose of 3(mg/kg).; type: functional; procedure, shortened: as §1
Mus musculus [4] = assay: […] anticancer activity against B6D2F-1 mice bearing Lewis Lung Carcinoma measured by the Average tumor vol after day 14 at an intraperitoneal dose of 3(mg/kg).; type: functional; procedure, shortened: as §1
Mus musculus [5] = assay: […] anticancer activity against B6D2F-1 mice bearing Sarcoma 180 measured by the Average tumor vol after day 7 at an intravenous dose of 7(mg/kg).
Mus musculus [6] = assay: […] anticancer activity against B6D2F-1 mice bearing P388 leukemia measured by the average weight change(g) after day 9 at an intravenous dose of 15(mg/kg).; type: functional
Procedure, shortened: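 Male B6D2F1 mice (8 weeks old, 20–25 g) were implanted iv on day 0 with P388/0 ascites cells (0.2 mL; ascites:saline = 1.10). Tumor grew in the liver. Drug was given iv via the tail vein, Q2Dx5, on days 1, 3, 5, 7 and 9. Body weight was recorded on days 1, 7, 9 and 11 and reported as the average change (g).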

Mus musculus [7] = assay: […] anticancer activity against B6D2F-1 mice bearing Sarcoma 180 measured by the average weight change(g) after day 7 at an intraperitoneal dose of 3(mg/kg).; type: functional
Procedure, shortened: (§2)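 Male B6D2F1 mice (8 weeks old, 20–25 g) were inoculated sc with 3×10^6 Sarcoma 180 cells on day 0. Dosing was ip, QDx5, starting on day 1. Groups were 4 control mice and 2 mice per dose. Average body weight change (g) and treated/control tumor volume were evaluated on days 7, 10 and 14.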

Mus musculus [8] = assay: […] anticancer activity against B6D2F-1 mice bearing P388 leukemia measured by the average body weight(g) after day 1 at an intravenous dose of 15(mg/kg).
Mus musculus [9] = assay: […] anticancer activity against B6D2F-1 mice bearing P388 leukemia measured by the average body weight(g) after day 1 at an intravenous dose of 10(mg/kg).
Mus musculus [10] = assay: […] anticancer activity against B6D2F-1 mice bearing P388 leukemia measured by the average weight change(g) after day 11 at an intravenous dose of 15(mg/kg).; type: functional
Procedure, shortened: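 Male B6D2F1 mice (8 weeks old, 20–25 g) were implanted iv on day 0 with P388/0 ascites cells (0.2 mL; ascites:saline 1.10), which grew in the liver. Drug was given iv via the tail vein, Q2Dx5, on days 1, 3, 5, 7 and 9. Groups had 4–5 mice. Day 1 value is mean body weight; later days are weight change.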

Mus musculus [11] = assay: […] anticancer activity against B6D2F-1 mice bearing Lewis Lung Carcinoma measured by the Average tumor vol after day 7 at an intraperitoneal dose of 3(mg/kg).; type: functional; procedure, shortened: as §1
Mus musculus [12] = assay: […] anticancer activity against B6D2F-1 mice bearing Sarcoma 180 measured by the average weight change(g) after day 14 at an intraperitoneal dose of 3(mg/kg).
Mus musculus [13] = assay: […] anticancer activity against B6D2F-1 mice bearing Lewis Lung Carcinoma measured by the average weight change(g) after day 7 at an intraperitoneal dose of 3(mg/kg).; type: functional; procedure, shortened: as §1
Mus musculus [14] = assay: […] anticancer activity against B6D2F-1 mice bearing Sarcoma 180 measured by the average weight change(g) after day 10 at an intraperitoneal dose of 3(mg/kg).; type: functional; procedure, shortened: as §2
Mus musculus [15] = assay: […] anticancer activity against B6D2F-1 mice bearing Lewis Lung Carcinoma measured by the average weight change(g) after day 7 at an intraperitoneal dose of 6(mg/kg).; type: functional; procedure, shortened: as §1
Mus musculus [16] = assay: […] anticancer activity against B6D2F-1 mice bearing Sarcoma 180 measured by the Average tumor vol after day 14 at an intravenous dose of 5(mg/kg).

CCOC(=O)Nc1cc(CO)cc(Nc2c3ccccc3nc3ccccc23)c1
Average weight change (Mus musculus [1]): -0.5 g | Increase in life-span (Mus musculus [2]): 106% | Average weight change (Mus musculus [3]): -1.3 g | Average tumor volume (Mus musculus [4]): 0.68 | Average tumor volume (Mus musculus [5]): 0.22 | Average weight change (Mus musculus [6]): -2 g | Average weight change (Mus musculus [7]): -2 g | Body weight (Mus musculus [8]): 23 g | Body weight (Mus musculus [9]): 22.9 g | Average weight change (Mus musculus [10]): -3.7 g | Average tumor volume (Mus musculus [11]): 0.8 | Average weight change (Mus musculus [12]): -0.8 g | Average weight change (Mus musculus [13]): -2.3 g | Average weight change (Mus musculus [14]): -0.7 g | Average weight change (Mus musculus [15]): -3 g | Average tumor volume (Mus musculus [16]): 0.8

Reference: ChEMBL document CHEMBL1132156, “Synthesis and structure-activity relationships of potential anticancer agents: alkylcarbamates of 3-(9-acridinylamino)-5-hydroxymethylaniline” (J Med Chem, 1999)
